Converted amounts (≈) assume the structure as drawn.
What was measured:
[1] = Selectivity index, ratio of IC50 for human MDA435 cells to MIC for Escherichia coli ATCC 25922; format: functional
Method in brief: (§1)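 Selectivity index is calculated as SI = IC50/MIC. IC50 is the cytotoxicity measured in MDA435 cells (melanoma, previously described as mammary carcinoma). MIC is the EUCAST reference-protocol value for the given microbial strain.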

[2] = tested on: Candida albicans; assay: Antifungal activity against Candida albicans ATCC 10231 assessed as growth inhibition after 18 hrs by […]; format: functional; conditions: ATCC 10231, 18 h
[3] = Selectivity index, ratio of IC50 for human MDA435 cells to MIC for Aspergillus fumigatus SNB-AF1; format: functional; method in brief: as §1
[4] = tested on: Staphylococcus aureus; assay: Antibacterial activity against Staphylococcus aureus ATCC 29213 assessed as growth inhibition after 24 hrs by […]; format: functional; conditions: ATCC 29213, 24 h
[5] = tested on: Escherichia coli; assay: Antibacterial activity against Escherichia coli ATCC 25922 assessed as growth inhibition after 24 hrs by […]; format: functional
[6] = Selectivity index, ratio of IC50 for human MDA435 cells to MIC for Candida albicans ATCC 10231; format: functional; method in brief: as §1
[7] = tested on: Trichophyton rubrum; assay: Antifungal activity against Trichophyton rubrum SNB-TR1 assessed as growth inhibition after 5 days by […]; format: functional; conditions: SNB-TR1, 120 h
[8] = tested on: Aspergillus fumigatus; assay: Antifungal activity against Aspergillus fumigatus SNB-AF1 assessed as growth inhibition after 24 hrs by […]; format: functional; conditions: SNB-AF1, 24 h
[9] = Selectivity index, ratio of IC50 for human MDA435 cells to MIC for Candida parapsilosis ATCC 22019; format: functional; method in brief: as §1
[10] = Cytotoxicity against human MDA435 cells assessed as growth inhibition; format: functional, cell-based; conditions: MDA-MB-435
[11] = tested on: Candida parapsilosis; assay: Antifungal activity against Candida parapsilosis ATCC 22019 assessed as growth inhibition after 18 hrs by […]; format: functional; conditions: Lodderomyces parapsilosis, ATCC 22019, 18 h
[12] = tested on: KB; assay: Cytotoxicity against human KB cells assessed as growth inhibition; format: functional, cell-based
[13] = Selectivity index, ratio of IC50 for human MDA435 cells to MIC for Trichophyton rubrum SNB-TR1; format: functional; method in brief: as §1
[14] = Selectivity index, ratio of IC50 for human MDA435 cells to MIC for Staphylococcus aureus ATCC 29213; format: functional; method in brief: as §1
[15] = tested on: MCF7; assay: Cytotoxicity against human MCF7 cells assessed as inhibition of FBS-induced cellular growth; format: functional, cell-based
[16] = tested on: MCF7; assay: Cytotoxicity against human MCF7 cells assessed as inhibition of IGF1-induced cellular growth; format: functional, cell-based

In the case of `CC[C@@H](C)C[C@@H](C)/C=C/CC[C@@H](O)[C@H](Cc1ccc(O)cc1)N(C)C.O=CO`, the “Selectivity Index” value [1] is reported as 0.8, the MIC [2] is reported as 4 µg/mL and the “Selectivity Index” value [3] is reported as 0.8. For the same compound, the MIC [4] was 16 µg/mL, the MIC ([5]; ATCC 25922, 24 h) was 32 µg/mL and the “Selectivity Index” value [6] was 6.1. For the same compound, the MIC [7] was 4 µg/mL, the MIC [8] was 32 µg/mL and the “Selectivity Index” value [9] was 0.8. It also gave an IC50 [10] of 24.3 µg/mL, an MIC [11] of 32 µg/mL and an IC50 [12] of 16 µg/mL. For the same compound, the “Selectivity Index” value [13] was 6.1 and the “Selectivity Index” value [14] was 1.5.

With `OC(Cn1cncn1)(Cn1cncn1)c1ccc(F)cc1F` [FLUCONAZOLE] the MIC [2] was 4 µg/mL (≈ 13.1 µM) and the MIC [11] was 4 µg/mL (≈ 13.1 µM).

`CCC(C)n1ncn(-c2ccc(N3CCN(c4ccc(OCC5COC(Cn6cncn6)(c6ccc(Cl)cc6Cl)O5)cc4)CC3)cc2)c1=O` (stereo unspecified) [ITRACONAZOLE] showed an MIC [7] of 0.25 µg/mL (≈ 0.354 µM) and an MIC [8] of 0.5 µg/mL (≈ 0.709 µM).

In the case of `Cc1onc(-c2ccccc2)c1C(=O)N[C@@H]1C(=O)N2[C@@H]1SC(C)(C)[C@@H]2C(=O)O` [OXACILLIN], the MIC [4] is reported as 0.5 µg/mL (≈ 1.25 µM).

`CC[C@@H](C)C[C@@H](C)/C=C/CC[C@@H](O)[C@H](Cc1ccc(O)cc1)NC` [TYROSCHERIN 8] gave an IC50 [15] of 6.2 µM and an IC50 [16] of 0.03 µM.

With `CC[C@@H](C)C[C@@H](C)/C=C/CC[C@@H](O)[C@H](Cc1ccc(O)cc1)NC.O=CO` [TYROSCHERIN FORMATE] the “Selectivity Index” value [1] was 1.3, the MIC [2] was 2 µg/mL and the “Selectivity Index” value [3] was 1.3. For the same compound, the MIC [4] was 8 µg/mL, the MIC ([5]; ATCC 25922, 24 h) was 16 µg/mL and the “Selectivity Index” value [6] was 10. The MIC [7] was 2 µg/mL, the MIC [8] was 16 µg/mL and the “Selectivity Index” value [9] was 1.3. It also gave an IC50 [10] of 20 µg/mL, an MIC [11] of 16 µg/mL and an IC50 [12] of 8.6 µg/mL. For the same compound, the “Selectivity Index” value [13] was 10 and the “Selectivity Index” value [14] was 2.5.

Work on GENTAMICIN yielded an MIC [5] of 8 µg/mL.

Reference: ChEMBL document CHEMBL2375260, “Antifungal agents from Pseudallescheria boydii SNB-CN73 isolated from a Nasutitermes sp. termite” (J Nat Prod, 2013)
